Experimental data reported in ChEMBL document CHEMBL1139268, “Camphor sulfonamide derivatives as novel, potent and selective CXCR3 antagonists” (Bioorg Med Chem Lett, 2009).
pIC50: −log10 of the molar value. Converted amounts (≈) assume the structure as drawn.

Tests used:
[1] = target: T1, C-X-C chemokine receptor type 3 (Mus musculus, UniProt O88410); test: Antagonist activity at mouse recombinant CXCR3 expressed in human U2OS cells; assay type: functional, cell-based
T1 sequence (O88410 whole entry): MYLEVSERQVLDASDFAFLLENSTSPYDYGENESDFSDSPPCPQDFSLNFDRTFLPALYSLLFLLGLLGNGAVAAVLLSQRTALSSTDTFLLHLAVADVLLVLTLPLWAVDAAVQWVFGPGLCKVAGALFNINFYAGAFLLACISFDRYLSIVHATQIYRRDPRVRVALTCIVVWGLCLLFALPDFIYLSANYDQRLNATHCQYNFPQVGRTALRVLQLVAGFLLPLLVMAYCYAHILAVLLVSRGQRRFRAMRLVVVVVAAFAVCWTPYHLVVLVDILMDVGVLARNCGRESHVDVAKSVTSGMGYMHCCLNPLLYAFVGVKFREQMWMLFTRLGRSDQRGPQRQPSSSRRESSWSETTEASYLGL
How it was run: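 Human U2OS cells were transiently transduced with a mixture of recombinant BacMam viruses, one expressing murine CXCR3 and one expressing chimeric G-protein Gqi5.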

[2] = target: T2, C-X-C chemokine receptor type 3 (Homo sapiens, UniProt P49682); test: Antagonist activity at human recombinant CXCR3 receptor expressed in CHO-K1 cells assessed as human IP10-induced calcium flux by FLIPR assay; assay type: functional, cell-based
T2 sequence (P49682 whole entry): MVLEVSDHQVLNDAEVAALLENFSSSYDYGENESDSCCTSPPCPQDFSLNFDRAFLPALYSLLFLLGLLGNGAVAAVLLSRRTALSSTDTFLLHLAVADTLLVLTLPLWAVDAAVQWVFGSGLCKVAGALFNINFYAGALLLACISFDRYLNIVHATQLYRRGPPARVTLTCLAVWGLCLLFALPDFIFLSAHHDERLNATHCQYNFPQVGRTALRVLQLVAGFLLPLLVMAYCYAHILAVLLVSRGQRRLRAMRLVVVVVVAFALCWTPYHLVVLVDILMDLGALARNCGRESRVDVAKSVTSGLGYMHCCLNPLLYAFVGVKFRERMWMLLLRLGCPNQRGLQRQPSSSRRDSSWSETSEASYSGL

[3] = target: T2, C-X-C chemokine receptor type 3; test: Antagonist activity at human recombinant CXCR3 receptor assessed as human IP10-induced calcium mobilization by FLIPR assay; assay type: functional; conditions: read-out: pA2 (converted)
Cytochrome P450 2C19 = Cytochrome P450 2C19 (Homo sapiens, UniProt P33261); test: Inhibition of CYP2C19; assay type: ADME
Chain of Cytochrome P450 2C19 (P33261 whole entry): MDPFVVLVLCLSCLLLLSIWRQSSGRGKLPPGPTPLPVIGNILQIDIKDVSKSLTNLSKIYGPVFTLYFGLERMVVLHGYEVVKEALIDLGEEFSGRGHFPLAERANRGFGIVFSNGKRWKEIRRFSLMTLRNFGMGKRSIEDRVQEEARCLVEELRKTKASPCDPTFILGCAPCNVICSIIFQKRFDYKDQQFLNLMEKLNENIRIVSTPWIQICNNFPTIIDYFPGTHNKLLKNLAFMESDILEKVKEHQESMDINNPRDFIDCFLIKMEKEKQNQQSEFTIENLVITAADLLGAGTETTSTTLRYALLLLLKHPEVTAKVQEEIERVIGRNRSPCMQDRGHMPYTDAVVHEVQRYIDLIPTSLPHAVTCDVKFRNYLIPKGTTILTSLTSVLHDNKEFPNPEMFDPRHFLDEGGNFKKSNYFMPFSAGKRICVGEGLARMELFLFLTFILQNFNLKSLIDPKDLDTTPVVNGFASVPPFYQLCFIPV

Cytochrome P450 2D6 = Cytochrome P450 2D6 (Homo sapiens, UniProt P10635); test: Inhibition of CYP2D6; assay type: ADME
Chain of Cytochrome P450 2D6 (P10635 whole entry): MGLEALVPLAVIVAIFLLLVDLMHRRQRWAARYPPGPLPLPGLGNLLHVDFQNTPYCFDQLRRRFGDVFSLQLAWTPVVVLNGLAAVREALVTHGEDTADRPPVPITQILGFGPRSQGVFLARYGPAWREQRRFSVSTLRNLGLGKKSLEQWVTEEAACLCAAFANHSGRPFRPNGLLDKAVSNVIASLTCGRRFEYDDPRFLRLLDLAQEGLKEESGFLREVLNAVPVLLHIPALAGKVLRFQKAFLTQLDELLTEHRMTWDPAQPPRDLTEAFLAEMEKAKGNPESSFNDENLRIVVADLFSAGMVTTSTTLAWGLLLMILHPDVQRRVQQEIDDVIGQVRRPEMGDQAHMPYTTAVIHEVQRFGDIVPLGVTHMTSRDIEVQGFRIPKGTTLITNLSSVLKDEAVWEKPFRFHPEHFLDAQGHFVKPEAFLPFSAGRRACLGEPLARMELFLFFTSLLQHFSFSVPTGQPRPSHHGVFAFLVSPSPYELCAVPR

Cytochrome P450 3A4 [4] = target: T3, Cytochrome P450 3A4 (Homo sapiens, UniProt P08684); test: Inhibition of CYP3A4 green; assay type: ADME
T3 sequence (P08684 whole entry): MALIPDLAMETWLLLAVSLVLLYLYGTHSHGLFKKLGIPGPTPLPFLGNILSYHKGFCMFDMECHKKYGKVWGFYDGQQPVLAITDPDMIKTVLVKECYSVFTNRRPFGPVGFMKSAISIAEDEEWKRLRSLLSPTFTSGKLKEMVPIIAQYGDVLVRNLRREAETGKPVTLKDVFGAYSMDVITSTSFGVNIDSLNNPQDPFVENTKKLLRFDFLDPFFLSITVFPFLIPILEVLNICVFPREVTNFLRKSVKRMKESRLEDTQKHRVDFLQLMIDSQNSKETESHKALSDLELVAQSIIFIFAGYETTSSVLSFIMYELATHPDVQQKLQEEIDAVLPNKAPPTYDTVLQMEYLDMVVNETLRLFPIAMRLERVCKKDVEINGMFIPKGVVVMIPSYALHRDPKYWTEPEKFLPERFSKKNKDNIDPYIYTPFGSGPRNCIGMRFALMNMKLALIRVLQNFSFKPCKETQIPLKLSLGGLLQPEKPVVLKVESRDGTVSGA

Cytochrome P450 2C9 = Cytochrome P450 2C9 (Homo sapiens, UniProt P11712); test: Inhibition of CYP2C9; assay type: ADME
Chain of Cytochrome P450 2C9 (P11712 whole entry): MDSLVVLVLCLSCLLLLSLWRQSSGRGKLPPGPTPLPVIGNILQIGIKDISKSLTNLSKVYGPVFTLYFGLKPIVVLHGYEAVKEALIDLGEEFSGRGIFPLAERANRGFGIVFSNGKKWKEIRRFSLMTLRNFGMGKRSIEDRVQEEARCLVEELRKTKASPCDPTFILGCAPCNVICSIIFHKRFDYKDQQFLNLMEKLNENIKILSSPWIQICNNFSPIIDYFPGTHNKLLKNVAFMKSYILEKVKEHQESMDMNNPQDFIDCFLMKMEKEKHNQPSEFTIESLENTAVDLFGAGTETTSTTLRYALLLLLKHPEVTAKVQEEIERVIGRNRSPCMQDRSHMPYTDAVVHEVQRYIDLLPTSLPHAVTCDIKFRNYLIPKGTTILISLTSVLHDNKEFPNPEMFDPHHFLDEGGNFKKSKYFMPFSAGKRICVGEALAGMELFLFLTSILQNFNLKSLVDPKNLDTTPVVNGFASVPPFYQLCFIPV

Cytochrome P450 3A4 [5] = target: T3, Cytochrome P450 3A4; test: Inhibition of CYP3A4 red; assay type: ADME
Cytochrome P450 1A2 = target: T4, Cytochrome P450 1A2 (Homo sapiens, UniProt P05177); test: Inhibition of CYP1A2; assay type: ADME
T4 sequence (P05177 whole entry): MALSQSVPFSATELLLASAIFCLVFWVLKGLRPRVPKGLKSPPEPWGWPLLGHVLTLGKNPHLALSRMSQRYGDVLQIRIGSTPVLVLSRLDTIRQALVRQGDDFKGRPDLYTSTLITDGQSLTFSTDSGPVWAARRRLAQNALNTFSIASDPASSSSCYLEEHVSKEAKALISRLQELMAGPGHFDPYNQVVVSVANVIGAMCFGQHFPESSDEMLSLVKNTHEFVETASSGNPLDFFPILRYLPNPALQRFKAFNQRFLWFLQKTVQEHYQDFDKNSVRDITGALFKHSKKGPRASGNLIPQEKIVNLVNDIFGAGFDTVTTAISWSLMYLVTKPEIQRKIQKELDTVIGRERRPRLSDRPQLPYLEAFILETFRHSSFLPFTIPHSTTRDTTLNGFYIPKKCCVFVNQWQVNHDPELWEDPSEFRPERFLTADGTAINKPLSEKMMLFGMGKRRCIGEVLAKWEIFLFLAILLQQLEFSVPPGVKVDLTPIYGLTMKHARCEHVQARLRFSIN

[6] = Clearance in rat at 1.1 mg/kg, iv and 2.0 mg/kg, po; assay type: ADME, organism-based; conditions: in vivo
Rattus norvegicus = test: Half life in rat at 1.1 mg/kg, iv and 2.0 mg/kg, po; assay type: ADME, organism-based; conditions: in vivo
[7] = Permeability across artificial membrane; assay type: ADME; conditions: PAMPA; read-out: permeability
[8] = target: Voltage-gated inwardly rectifying potassium channel KCNH2 (Homo sapiens, UniProt Q12809); test: Binding affinity to human ERG
Chain of Voltage-gated inwardly rectifying potassium channel KCNH2 (Q12809 whole entry): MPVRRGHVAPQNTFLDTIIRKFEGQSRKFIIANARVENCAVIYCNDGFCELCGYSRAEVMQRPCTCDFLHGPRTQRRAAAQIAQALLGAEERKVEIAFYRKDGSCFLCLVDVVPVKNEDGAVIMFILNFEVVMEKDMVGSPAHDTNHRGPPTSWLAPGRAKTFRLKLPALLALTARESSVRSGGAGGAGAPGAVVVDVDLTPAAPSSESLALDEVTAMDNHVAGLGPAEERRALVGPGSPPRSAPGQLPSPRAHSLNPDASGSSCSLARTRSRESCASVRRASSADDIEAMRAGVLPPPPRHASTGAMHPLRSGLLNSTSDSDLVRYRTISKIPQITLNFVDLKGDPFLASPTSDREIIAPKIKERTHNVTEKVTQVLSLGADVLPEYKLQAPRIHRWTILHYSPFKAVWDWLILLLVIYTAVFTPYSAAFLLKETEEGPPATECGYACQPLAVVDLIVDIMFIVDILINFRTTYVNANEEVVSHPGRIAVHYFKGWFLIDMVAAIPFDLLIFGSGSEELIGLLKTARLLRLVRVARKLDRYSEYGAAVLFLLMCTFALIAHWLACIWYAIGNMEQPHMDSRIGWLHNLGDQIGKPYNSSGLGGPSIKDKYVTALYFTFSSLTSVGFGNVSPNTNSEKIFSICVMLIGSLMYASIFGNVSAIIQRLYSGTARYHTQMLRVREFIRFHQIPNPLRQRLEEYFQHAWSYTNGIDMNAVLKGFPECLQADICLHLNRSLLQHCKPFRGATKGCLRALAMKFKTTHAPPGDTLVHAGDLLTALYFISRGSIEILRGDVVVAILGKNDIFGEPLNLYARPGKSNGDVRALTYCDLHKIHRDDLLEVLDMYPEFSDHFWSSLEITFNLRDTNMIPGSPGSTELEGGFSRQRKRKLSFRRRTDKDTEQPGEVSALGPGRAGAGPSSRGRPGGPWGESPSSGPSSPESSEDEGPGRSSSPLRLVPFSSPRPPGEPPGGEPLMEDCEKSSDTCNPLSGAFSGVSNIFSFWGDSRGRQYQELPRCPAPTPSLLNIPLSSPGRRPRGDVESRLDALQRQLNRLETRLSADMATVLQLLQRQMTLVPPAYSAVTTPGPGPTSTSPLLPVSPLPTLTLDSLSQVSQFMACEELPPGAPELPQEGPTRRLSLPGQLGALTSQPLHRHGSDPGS

[9] = Volume of distribution at steady state in rat a 1.1 mg/kg, iv and 2.0 mg/kg, po; assay type: ADME, organism-based; conditions: in vivo, read-out: Vdss
[10] = Aqueous solubility of the compound; assay type: physicochemical; conditions: buffer
[11] = Oral bioavailability in rat at 2.0 mg/kg; assay type: ADME, organism-based; conditions: in vivo

Compound: CC1(C)[C@@H]2CC[C@@]1(CS(=O)(=O)N1CCN(c3ccc(C(F)(F)F)cn3)CC1)C(=O)C2
- pIC50 [1]: 5.90
- pIC50 [2]: 6.60
- Kb [3]: 126 nM

Compound: C[C@H]1CN(S(=O)(=O)C[C@]23CC[C@H](C[C@@H]2O)C3(C)C)CCN1c1ncc(C(F)(F)F)cc1F
- pIC50 (Cytochrome P450 2C19): 5.40
- pIC50 (Cytochrome P450 2D6): < 4.60
- pIC50 [1]: 6.70
- pIC50 [2]: 7.50
- pIC50 (Cytochrome P450 3A4 [4]): 4.87
- Kb [3]: 20 nM
- pIC50 (Cytochrome P450 2C9): 5.40
- pIC50 (Cytochrome P450 3A4 [5]): < 4.60
- pIC50 (Cytochrome P450 1A2): < 4.60

Compound: C[C@H]1CN(S(=O)(=O)C[C@]23CC[C@H](CC2=O)C3(C)C)CCN1c1ncc(C(F)(F)F)cc1F
- clearance [6]: 108 mL/min/kg
- t1/2 (Rattus norvegicus): 30 min
- pIC50 [1]: 6.30
- Papp [7]: 35.2 ×10⁻⁶ cm/s
- pIC50 [8]: < 4.20
- pIC50 [2]: 7.10
- Vd [9]: 2.2 L/kg
- Kb [3]: 25.1 nM
- solubility [10]: 4 µg/mL (≈ 8.38 µM)
- bioavailability [11]: 8%
- pIC50 (Cytochrome P450 3A4 [5]): 6.49
- pIC50 (Cytochrome P450 1A2): 6.80

Compound: CC1(C)[C@@H]2CC[C@@]1(CS(=O)(=O)N1CCN(c3ncc(C(F)(F)F)cc3F)[C@H](CO)C1)C(=O)C2
- pIC50 [1]: 5.20
- Papp [7]: 56 ×10⁻⁶ cm/s
- pIC50 [2]: 6.50
- solubility [10]: 40 µg/mL (≈ 81 µM)
